RAM network inh: yeast RAM network inhibition; S. cerevisiae dse1pr::URA3 reporter, 5-FOA growth OD615, 2 d; analog-sensitive cbk1-as2 kinase mutant strain; inhibition, % at 50 µM; 190,000 compounds, 1.8% hits; AID 868;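 active = inhibition above a set limit, 3 SD over mean compound inhibition, cut at about 8.4% in these data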;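 note: inhibition rescues growth on 5-FOA so higher OD means more RAM inhibition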
Phagocyt inh: macrophage phagocytosis inhibition; inhibition, % at 5 µM; 110,000 compounds, 0.07% hits; J774A.1 macrophage IgG-bead phagocytosis, imaging;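 active = inhibition above the mean of the plate negative controls plus 5 SD, cut at about 13% in these data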;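 note: phagocytic index as fraction of beads internalized from green versus red external bead signal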
BB579 growth dn: chemicals that inhibit yeast BB579 growth in restrictive medium (lifespan-shortening candidates) | S. cerevisiae BB579 growth, OD615, 48 h | 140,000 compounds, 0.51% hits | AID 804 | inhibition, % at 10 µM;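 active = inhibition above a set limit, 3 SD over the mean compound inhibition, cut at about 44% in these data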
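System: DeaD yeast strain BB579; buffer or medium: CSMM-D dextrose restrictive medium; technique: OD at 615 nm; schedule: 4 h cell preincubation, 48 h compound exposure, 30 °C humidified; doses: single 10 µM dose; controls: amphotericin B 10 µg/mL, positive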
Yeast lifespan up: extends the lifespan of yeast; inhibition of the nicotinamide effect, % at 10 µM; 130,000 compounds, 0.68% hits; AID 775; S. cerevisiae growth with nicotinamide, OD615; deaD strain in restrictive glucose medium;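 active = inhibition above a set limit, placed 3 SD over the median of all compounds, cut at about 26% in these data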
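assay system = DeaD-strain S. cerevisiae | buffer or medium = restrictive glucose medium | reagent = 1.5 mM nicotinamide | compound = 10 µM single point, 0.25% DMSO | incubation = 48 h compound exposure at 30 °C, humidified | signal = OD615 measurement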
Numbers stand for hits; . = inactive; / = no result shown. Most compounds without a hit are left out; they make up all but 2.7% or so of the library.

SMILES	RAM network inh	Phagocyt inh	BB579 growth dn	Yeast lifespan up
CC(=O)c1cccc(NC(=O)C(=O)c2cn(CC(=O)N3CCCCC3)c3ccccc23)c1	.	/	/	/
CC1=NN(c2ccccc2)C(=O)C1C(=O)c1ccccc1 (configuration not stated)	.	/	.	27.6
Cc1ccc(N2NC(C)(c3cccs3)NC2=S)cc1 (configuration not stated)	.	.	98	.
Fc1ccc2nc(Nc3nc4cc5c(cc4s3)OCO5)sc2c1	9.2	.	.	.
O=C(Nc1cccc(S(=O)(=O)NC2=NCCCCC2)c1)c1cc(-c2ccc(Cl)cc2)nc2ccccc12	.	/	.	.
CS(=O)(=O)N1CCN(C(=O)c2c(F)cccc2F)CC1	.	.	.	.
O=C(O)CC(NC(=O)c1sc2ccccc2c1Cl)c1ccc(OC2CCCC2)cc1 (configuration not stated)	9.6	/	/	/
COc1cccc(C2CC(c3cccs3)=NN2C(=O)CSc2nc3c(cnn3-c3ccc(F)cc3)c(=O)[nH]2)c1OC (configuration not stated)	11	/	.	.
Cc1cccc(-n2nc3c(c2NC(=O)c2ccc(Br)o2)CSC3)c1	.	.	.	.
CC1=NN(c2ccccc2)C(=O)C1C(=O)c1ccc(Cl)cc1 (configuration not stated)	.	/	.	.
COc1ccc(/C=C/C=C2\NC(=S)NC2=O)cc1	10.2	/	/	/
CCN(CC)S(=O)(=O)c1cc(NS(=O)(=O)c2cccc(Cl)c2)ccc1C	.	.	.	.
CCO/C=C1/C(=O)N(Cc2ccccc2)C(=O)c2ccccc21	.	.	.	32
COc1cc(NC(=O)c2ccc(NS(=O)(=O)c3c(C)noc3C)cc2)cc(OC)c1	11	.	.	.
c1ccc2c(SCc3cn4ccccc4n3)nncc2c1	.	/	/	/
CN1CC=C2C(C#N)=C(N)C(C#N)(C#N)[C@H](c3cccc(Cl)c3)C2C1 (some centres not stated)	.	.	.	.
CCc1ccc(NC(=O)C2(c3ccccc3)CC2(Cl)Cl)cc1 (configuration not stated)	8.5	/	.	.
O=C(CC1SC(=NCCc2ccccc2)N(/N=C/c2cccs2)C1=O)Nc1ccc(Cl)cc1 (configuration not stated)	.	.	.	.
COC(=O)NCC12CC3CC(C1)CC(CNC(=O)OC)(C3)C2	.	.	.	37.2
CCN(CC)C(=O)COc1ccc2oc(-c3ccco3)cc(=O)c2c1	.	/	/	/
CN(C)[C@@H]1CCC[C@@H]1OC(=O)C(c1ccccc1)c1ccccc1	.	.	.	.
CCCCCCN1CC(C(=O)OCC)C(=O)C1=O (configuration not stated)	.	.	.	50
O=c1c2nnn(-c3ccc(Br)cc3)c2ncn1Cc1ccccn1	.	/	/	/
COc1cc(O)c2c(c1)OC(C)(C)CC2=O	.	.	.	.
COc1ccc(NC(=O)c2cc3nc(-c4ccccc4)cc(-c4ccccc4)n3n2)c(OC)c1	.	.	.	.
SMILES	RAM network inh	Phagocyt inh	BB579 growth dn	Yeast lifespan up
CCc1nn2cc(C(=O)c3cc(Cl)ccc3O)cnc2c1-c1ccc(F)cc1	.	.	.	.
CC(C)c1ccc(-c2noc(C3CCCN(C(=O)c4ccc(F)cc4F)C3)n2)cc1 (configuration not stated)	10	.	.	.
O=C(O)c1cc2c(ccc3ccccc32)oc1=O	.	.	67	.
O=C(NC(=S)NNC(=O)c1ccc(Cl)cc1Cl)c1cccnc1	.	.	.	44
CCOc1ccc(-c2nc[nH]c2[N+](=O)[O-])cc1	.	/	/	/
CCOC(=O)c1c(NC(=O)c2cccs2)sc(CC)c1-c1cccs1	10	.	.	.
CC/C(=C1/C(=O)CC(C)(C)C(C(=O)OC)C1=O)N1CCCC1 (configuration not stated)	.	.	.	30
Cc1cc2nc(-c3ccc(SCC(=O)Nc4ccc(S(=O)(=O)NC5CC5)cc4)nc3)[nH]c2cc1C	9.3	.	.	.
CCCCn1c(CN2CCN(c3cccc(Cl)c3)CC2)nc2c1c(=O)[nH]c(=O)n2C	.	/	.	/
COc1ccc(Cl)cc1NC(=O)CSc1nncn1-c1cccnc1	.	.	.	.
O=C1C=C(c2ccccc2)C(=O)N1Nc1ccccc1	.	.	44	.
O=C(Nc1ccc(Cl)cc1)NC1CCCCC1Cc1ccco1 (configuration not stated)	.	/	.	.
CCC1C(=O)N=C(SCC(=O)NC2CCCCC2)NC1=O (configuration not stated)	.	/	/	/
COC(=O)CCC(=O)c1oc2ccccc2c1NC(=O)CCCN1C(=O)c2ccccc2C1=O	8.9	/	.	.
Cc1c(C(=O)c2ccc([N+](=O)[O-])cc2)c(=O)n(C)c(=O)n1C	.	/	/	/
C/C(=N\NC(=S)NCc1ccccc1)c1ccc(Br)cc1	9.9	/	/	/
CCS(=O)(=O)N1CCC(c2nc(-c3ccc(C(F)(F)F)cc3)no2)CC1	.	.	.	.
C=CCN1C(=O)S/C(=C\c2ccc(N3CCOCC3)cc2C)C1=O	8.6	/	.	.
COc1ccc(-c2cc(-c3cc(C)ccc3O)[nH]n2)cc1	.	/	/	/
COc1ccc2c(c1OC)C(=O)OC2CC(=O)O (configuration not stated)	.	/	.	.
CN(C(=O)COC(=O)c1ccc2c(=O)n3c(nc2c1)CCC3)c1ccccc1	.	/	.	.
CCCCOC(=O)Nc1nc2ccccc2s1	.	/	.	.
O=C(NCCC1=CCCCC1)C1CCN(S(=O)(=O)c2ccc(Br)s2)CC1	.	.	.	.
CCN(C(=O)COC(=O)c1ccc2c(=O)n3c(nc2c1)CCC3)C1CCS(=O)(=O)C1 (configuration not stated)	.	/	/	/
CCCCCCCCn1c(=O)c(C(=O)OCC)c(O)c2ccccc21	.	.	.	39.1
SMILES	RAM network inh	Phagocyt inh	BB579 growth dn	Yeast lifespan up
O=C(N/N=C/c1ccccc1)c1c(O)c2ccccc2[nH]c1=O	.	.	.	58.9
COc1cccc(/C=C2\SC(=S)N(CC3CCCO3)C2=O)c1 (configuration not stated)	8.6	.	.	.
CCOC(=O)CNc1nc(C(C)(C)C)nc2c1nnn2Cc1ccccc1Cl	10.4	.	.	.
Cc1ccc(C2=NN(CCC(=O)NCc3ccc4c(c3)OCO4)C(=O)CC2)cc1	.	.	.	.
Cc1ccc(CCNC(=O)CNC(=O)c2cccs2)cc1	.	/	/	/
COc1ccc(C2C3=C(CCCC3=O)Nc3nc(SCc4ccc(C(=O)O)cc4)nn32)cc1OC (configuration not stated)	8.8	.	.	.
CC1=CC(C)(C)N(S(=O)(=O)c2ccc(C)cc2)c2ccccc21	8.7	/	.	.
COc1ccc(-n2c(SCC(=O)NC3CCCCC3)nc3ccsc3c2=O)cc1	9.1	.	.	.
Nn1c(-c2cccs2)nc2sc3c(c2c1=O)CCCC3	9.0	.	.	.
O/N=C/c1ccc(OCc2ccccc2)c(Br)c1	.	.	45	.
CCOC(=O)c1c(-c2ccc(C)o2)csc1NC(=O)CSc1nnc(C)s1	11	.	.	.
COc1ccc(/C=N/NC(=O)CCSc2nc3ccccc3s2)cc1	.	.	.	.
